# Activity calls are given as the source filed them. No cut-off for these calls is given here.
# How the values were obtained:
# [1] = system: Pituitary gland; experiment: Effect on prolactin release in Sprague-Dawley rat pituitary gland at 100 ug/ml by radioimmunoassay; type: functional, tissue-based
# In short: (§1)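 Anterior pituitaries from 20-day-old female Sprague-Dawley rats, two per 1 ml lactated Ringer's, incubated 6 hr at 37° with shaking. Medium was replaced hourly and assayed by RIA for LH, FSH, GH, PRL and TSH. Peptide was added after two preincubation periods (I3–I6), with LH-RH at I5 and I6. Agonism was read from I3/I4 release and antagonism from I5/I6. Values are in ng of NIH reference standards.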
# [2] = system: Pituitary gland; experiment: Effect on growth hormone release in Sprague-Dawley rat pituitary gland at 100 ug/ml by radioimmunoassay; type: functional, tissue-based; in short: as §1
# [3] = Retardation factor of the compound using EtOH-H2O at ratio of 7:3 as solvent system by thin layer chromatography; type: physicochemical
# [4] = system: Canis familiaris; experiment: Decrease in systemic arterial blood pressure in dog at >5 ng/kg, iv measured for 2 to 20 mins after drug dosage; type: functional, organism-based; settings: Canis lupus familiaris; Artery
# [5] = Retardation factor of the compound using CHCl3-MeOH-concentrated NH4OH at ratio of 60:45:20 as solvent system by thin layer chromatography; type: physicochemical
# [6] = target: Substance-P receptor (Rattus norvegicus) (UniProt P14600); experiment: Agonist activity at NK1 receptor in Sprague-Dawley rat pituitary gland assessed as change in LH release at 1000 ng/ml by radioimmunoassay (reference value: -11 +/- 27 ng/ml)
# [7] = system: Pituitary gland; experiment: Effect on thyrotropin hormone release in Sprague-Dawley rat pituitary gland at 100 ug/ml by radioimmunoassay; type: functional, tissue-based; in short: as §1
# [8] = Retardation factor of the compound using n-BuOH-HOAc-EtOAc-H2O at ratio of 1:1:1:1 as solvent system by thin layer chromatography; type: physicochemical
# [9] = target: Substance-P receptor (Rattus norvegicus) (UniProt P14600); experiment: Agonist activity at NK1 receptor in Sprague-Dawley rat pituitary gland assessed as change in FSH release at 100000 ng/ml by radioimmunoassay (reference value: 613 +/- 203 ng/ml)
# [10] = target: Substance-P receptor (Rattus norvegicus) (UniProt P14600); experiment: Agonist activity at NK1 receptor in Sprague-Dawley rat pituitary gland assessed as change in LH release at 10000 ng/ml by radioimmunoassay (reference value: -11 +/- 27 ng/ml)
# [11] = target: Substance-P receptor (Rattus norvegicus) (UniProt P14600); experiment: Antagonist activity at NK1 receptor in Sprague-Dawley rat pituitary gland assessed as inhibition of FSH release by radioimmunoassay in presence of LH-RH; in short: as §1
# [12] = target: Substance-P receptor (Cavia porcellus) (UniProt P30547); experiment: Agonist activity at NK1 receptor in guinea pig ileum assessed as increase in muscle tone; type: tissue-based
# In short: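 Guinea pig ileum segment suspended in a 3-ml bath of oxygenated Tyrode's solution at 38°, with contractile response recorded.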
# [13] = system: Canis familiaris; experiment: Decrease in systemic arterial blood pressure in dog at 10 ng/kg, iv measured for 2 to 20 mins after drug dosage (reference value: 140 mmHg); type: functional, Canis lupus familiaris, Artery
# [14] = Retardation factor of the compound using n-PrOH-1N HOAc at ratio of 2:1 as solvent system by thin layer chromatography; type: physicochemical
# [15] = target: Substance-P receptor (Rattus norvegicus) (UniProt P14600); experiment: Antagonist activity at NK1 receptor in Sprague-Dawley rat pituitary gland assessed as inhibition of LH release by radioimmunoassay in presence of LH-RH; in short: as §1
# [16] = target: Substance-P receptor (Rattus norvegicus) (UniProt P14600); experiment: Agonist activity at NK1 receptor in Sprague-Dawley rat pituitary gland assessed as change in FSH release at 1000 ng/ml by radioimmunoassay (reference value: 613 +/- 203 ng/ml)
# [17] = target: Substance-P receptor (Rattus norvegicus) (UniProt P14600); experiment: Agonist activity at NK1 receptor in Sprague-Dawley rat pituitary gland assessed as change in FSH release at 10000 ng/ml by radioimmunoassay (reference value: 613 +/- 203 ng/ml)
# [18] = target: Substance-P receptor (Rattus norvegicus) (UniProt P14600); experiment: Agonist activity at NK1 receptor in Sprague-Dawley rat pituitary gland assessed as change in LH release at 100000 ng/ml by radioimmunoassay (reference value: -11 +/- 27 ng/ml)
# [19] = Retardation factor of the compound using EtOAc-Pyr-HOAc-H2O at ratio of 5:5:1:3 as solvent system by thin layer chromatography; type: physicochemical
# Chain of Substance-P receptor (Rattus norvegicus) (P14600 whole entry): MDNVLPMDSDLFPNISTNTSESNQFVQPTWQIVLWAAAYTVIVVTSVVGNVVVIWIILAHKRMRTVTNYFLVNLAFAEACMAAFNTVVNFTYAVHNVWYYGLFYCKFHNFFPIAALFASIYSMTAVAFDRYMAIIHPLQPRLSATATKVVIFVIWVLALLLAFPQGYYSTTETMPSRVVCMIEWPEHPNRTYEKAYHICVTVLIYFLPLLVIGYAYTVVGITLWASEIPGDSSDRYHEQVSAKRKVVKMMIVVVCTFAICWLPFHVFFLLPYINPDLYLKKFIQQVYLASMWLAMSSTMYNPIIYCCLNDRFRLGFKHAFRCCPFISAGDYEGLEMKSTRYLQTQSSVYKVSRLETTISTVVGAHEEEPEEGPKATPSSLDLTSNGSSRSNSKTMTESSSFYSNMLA
# Chain of Substance-P receptor (Cavia porcellus) (P30547 whole entry): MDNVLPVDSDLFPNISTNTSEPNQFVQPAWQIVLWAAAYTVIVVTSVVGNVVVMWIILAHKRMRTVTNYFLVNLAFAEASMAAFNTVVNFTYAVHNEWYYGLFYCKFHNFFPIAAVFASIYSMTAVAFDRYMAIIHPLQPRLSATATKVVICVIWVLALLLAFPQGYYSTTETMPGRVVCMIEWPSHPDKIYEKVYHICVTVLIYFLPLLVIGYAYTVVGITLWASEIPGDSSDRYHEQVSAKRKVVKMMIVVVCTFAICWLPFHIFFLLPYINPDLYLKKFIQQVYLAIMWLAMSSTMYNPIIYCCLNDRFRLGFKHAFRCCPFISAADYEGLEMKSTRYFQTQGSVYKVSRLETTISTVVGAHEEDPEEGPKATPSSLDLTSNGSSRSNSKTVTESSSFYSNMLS
smiles,measurement,setting,value
CSCC[C@H](NC(=O)[C@H](CC(C)C)NC(=O)CNC(=O)[C@H](Cc1ccc(O)cc1)NC(=O)[C@H](Cc1ccccc1)NC(=O)[C@H](CCC(N)=O)NC(=O)[C@H](CCC(N)=O)NC(=O)[C@@H]1CCCN1C(=O)[C@H](CCCCN)NC(=O)[C@@H]1CCCN1C(=O)[C@@H](N)CCCNC(=N)N)C(N)=O,Activity,[1],inactive
same,Activity,[2],inactive
same,Rf,[3],0
same,inhibition,[4],Active
same,Rf,[5],0.13
same,Activity,[6],-13 ng/mL
same,Activity,[7],inactive
same,Rf,[8],0.09
same,Activity,[9],1330 ng/mL
same,Activity,[10],11 ng/mL
same,inhibition,[11],inactive
same,Activity,[12],Active
same,Activity,[13],110 mmHg
same,Rf,[14],0.05
same,inhibition,[15],inactive
same,Activity,[16],666 ng/mL
same,Activity,[17],586 ng/mL
same,Activity,[18],68 ng/mL
same,Rf,[19],0.9

# Source: ChEMBL document CHEMBL3272072 (J Med Chem, 1976)
